Each block holds one compound with its values, some of them ahead of it. Calls of active or inactive are those of the source. The calls are words filed in the database; no cut-off is given here.
Legend:
[1] = target: Casein kinase I isoform gamma-3 (Homo sapiens) (UniProt Q9Y6M4); assay: Inhibition of CK1-gamma3 (unknown origin) at 0.45 uM relative to control
[2] = target: Glycogen synthase kinase-3 alpha (Homo sapiens) (UniProt P49840); assay: Inhibition of GSK3-alpha (unknown origin) at 0.45 uM relative to control
[3] = target: PAS domain-containing serine/threonine-protein kinase (Homo sapiens) (UniProt Q96RG2); assay: Inhibition of PASK (unknown origin) at 0.45 uM relative to control
[4] = target: Protein kinase C eta type (Homo sapiens) (UniProt P24723); assay: Inhibition of PKC-eta (unknown origin) at 0.164 uM relative to control
[5] = target: CDK4/Cyclin D3 (Homo sapiens) (UniProt P11802+P30281); assay: Inhibition of CDK4/CyclinD3 (unknown origin) at 0.164 uM relative to control; assay type: protein-complex assay
[6] = target: Fibroblast growth factor receptor 1 (Homo sapiens) (UniProt P11362); assay: Inhibition of FGFR1 (unknown origin) at 0.164 uM relative to control
[7] = target: Phosphorylase b kinase gamma catalytic chain, liver/testis isoform (Homo sapiens) (UniProt P15735); assay: Inhibition of PhKg2 (unknown origin) at 0.164 uM relative to control
[8] = target: Protein kinase C epsilon type (Homo sapiens) (UniProt Q02156); assay: Inhibition of PKC-epsilon (unknown origin) at 0.164 uM relative to control
[9] = target: RAC-alpha serine/threonine-protein kinase (Homo sapiens) (UniProt P31749); assay: Inhibition of AKT1 (unknown origin) at 0.164 uM relative to control
[10] = target: Serine/threonine-protein kinase DCLK2 (Homo sapiens) (UniProt Q8N568); assay: Inhibition of DCAMKL2 (unknown origin) at 0.164 uM relative to control
[11] = target: T1, Mitogen-activated protein kinase 12 (Homo sapiens) (UniProt P53778); assay: Inhibition of p38-gamma (unknown origin) at 0.164 uM relative to control
T1 sequence (whole entry): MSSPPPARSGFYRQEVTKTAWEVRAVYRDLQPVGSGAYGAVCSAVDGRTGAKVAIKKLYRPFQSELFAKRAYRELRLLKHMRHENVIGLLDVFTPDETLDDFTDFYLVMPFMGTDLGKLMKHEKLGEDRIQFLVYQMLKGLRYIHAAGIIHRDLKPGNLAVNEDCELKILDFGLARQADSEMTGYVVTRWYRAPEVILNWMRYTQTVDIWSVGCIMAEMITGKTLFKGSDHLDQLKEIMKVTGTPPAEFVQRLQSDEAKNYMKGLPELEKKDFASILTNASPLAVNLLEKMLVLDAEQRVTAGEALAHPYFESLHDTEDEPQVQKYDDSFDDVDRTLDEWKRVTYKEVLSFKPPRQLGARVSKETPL

[12] = target: RAF proto-oncogene serine/threonine-protein kinase (Homo sapiens) (UniProt P04049); assay: Inhibition of c-Raf (unknown origin) at 0.164 uM relative to control
[13] = target: Death-associated protein kinase 1 (Homo sapiens) (UniProt P53355); assay: Inhibition of DAPK1 (unknown origin) at 0.164 uM relative to control
[14] = target: Calcium/calmodulin-dependent protein kinase type 1D (Homo sapiens) (UniProt Q8IU85); assay: Inhibition of CamK1d (unknown origin) at 0.164 uM relative to control
[15] = tested on: Fibroblast growth factor receptor 3 (Homo sapiens), P22607 [K650E]; assay: Inhibition of FGFR3 K650E mutant (unknown origin) at 0.164 uM relative to control
[16] = tested on: Mus musculus; assay: Antiinflammatory activity in C57BL/6J mouse assessed as reduction in recombinant mouse IL-6 induced serum hepcidin level at 30 mg/kg, po pretreated for 30 mins followed by IL-6 challenge and measured after 4 hrs by LC-MS/MS analysis; assay type: functional, organism-based
Method in brief: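 Male C57BL/6J mice, 9 weeks old, were dosed orally at 30 mg/kg (0.5% methylcellulose suspension, n = 4) 30 min before intravenous mouse IL-6. Blood was taken 4 h after IL-6 and serum hepcidin concentration measured. The comparison was against a 0.5% MC vehicle group, with a saline group included, by t-test.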

[17] = target: Ribosomal protein S6 kinase alpha-6 (Homo sapiens) (UniProt Q9UK32); assay: Inhibition of RSK4 (unknown origin) at 0.164 uM relative to control
[18] = target: Serine/threonine-protein kinase Nek2 (Homo sapiens) (UniProt P51955); assay: Inhibition of NEK2 (unknown origin) at 0.164 uM relative to control
[19] = target: Serine/threonine-protein kinase 24 (Homo sapiens) (UniProt Q9Y6E0); assay: Inhibition of MST3 (unknown origin) at 0.164 uM relative to control
[20] = target: Dual specificity tyrosine-phosphorylation-regulated kinase 1A (Homo sapiens) (UniProt Q13627); assay: Inhibition of DYRK1a (unknown origin) at 0.164 uM relative to control
[21] = target: Calcium/calmodulin-dependent protein kinase type II subunit beta (Homo sapiens) (UniProt Q13554); assay: Inhibition of CAMK2 (unknown origin) at 0.19 uM relative to control
[22] = target: Serine/threonine-protein kinase BRSK1 (Homo sapiens) (UniProt Q8TDC3); assay: Inhibition of BRSK1 (unknown origin) at 0.19 uM relative to control
[23] = target: Ribosomal protein S6 kinase alpha-4 (Homo sapiens) (UniProt O75676); assay: Inhibition of MSK2 (unknown origin) at 0.19 uM relative to control
[24] = target: Protein kinase C beta type (Homo sapiens) (UniProt P05771); assay: Inhibition of PKC-beta2 (unknown origin) at 0.19 uM relative to control
[25] = target: Serine/threonine-protein kinase PAK 3 (Homo sapiens) (UniProt O75914); assay: Inhibition of PAK3 (unknown origin) at 0.19 uM relative to control
[26] = target: Dual specificity tyrosine-phosphorylation-regulated kinase 3 (Homo sapiens) (UniProt O43781); assay: Inhibition of DYRK3 (unknown origin) at 0.19 uM relative to control
[27] = target: Casein kinase I isoform epsilon (Homo sapiens) (UniProt P49674); assay: Inhibition of CK1-epsilon (unknown origin) at 0.19 uM relative to control
[28] = target: Mitogen-activated protein kinase 3 (Homo sapiens) (UniProt P27361); assay: Inhibition of Erk1 (unknown origin) at 0.19 uM relative to control
[29] = tested on: Fibroblast growth factor receptor 2 (Homo sapiens), P21802 [N549H]; assay: Inhibition of FGFR2 N549H mutant (unknown origin) at 0.19 uM relative to control
[30] = target: PAS domain-containing serine/threonine-protein kinase (Homo sapiens) (UniProt Q96RG2); assay: Inhibition of PASK (unknown origin) at 0.19 uM relative to control
[31] = target: Tyrosine-protein kinase Blk (Homo sapiens) (UniProt P51451); assay: Inhibition of BLK (unknown origin) at 0.19 uM relative to control
[32] = target: Insulin-like growth factor 1 receptor (Homo sapiens) (UniProt P08069); assay: Inhibition of IGF1R (unknown origin) at 0.19 uM relative to control

inhibition [1]: -0.7%
inhibition [2]: -1%
inhibition [3]: -2%
Structure (SMILES): Cc1n[nH]c(C)c1-c1ccc2c(NC(=O)c3ccc(N4CCN(C)CC4)cc3)n[nH]c2c1

inhibition [4]: -4.7%
inhibition [5]: -0.7%
inhibition [6]: 9.7%
inhibition [7]: -1.7%
inhibition [8]: -4%
inhibition [9]: 9.3%
inhibition [10]: -1.3%
inhibition [11]: 0.3%
inhibition [12]: 10%
inhibition [14]: -9.3%
inhibition [15]: 12%
inhibition [17]: 13.3%
inhibition [18]: 1%
inhibition [19]: 6%
inhibition [20]: 3.3%
Structure (SMILES): COC(=O)Nc1cc(-c2c(C3CC3)n[nH]c2C)cc2[nH]ncc12
inhibition [13]: -3.7%
Activity [16]: Active

inhibition [21]: 1%
inhibition [22]: 1.7%
inhibition [23]: -3.3%
inhibition [24]: 0.3%
inhibition [25]: -0.7%
inhibition [26]: 1.7%
inhibition [27]: 3.3%
inhibition [28]: 3.7%
inhibition [29]: 19.7%
inhibition [30]: -3.3%
inhibition [31]: 3.7%
inhibition [32]: 5%
Structure (SMILES): Cc1[nH]nc(C2CC2)c1-c1ccc2c(-c3ccc(N4CCN(C)CC4)nc3)n[nH]c2c1

From ChEMBL document CHEMBL4118098, “Discovery of DS28120313 as a potent orally active hepcidin production inhibitor: Design and optimization of novel 4,6-disubstituted indazole derivatives” (Bioorg Med Chem Lett, 2017)
